Paper PMC8724909 (Molecular Systems Design & Engineering, 2021)

Assays:
[1] = test system: E. coli CFT073 nalidixic acid resistant line; test: Galleria mellonella infection model, survival; type: in vivo; conditions: nalidixic acid at 50 mg per body weight kg; 48 h
Summary of the method: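 Nalidixic acid-resistant strain was grown overnight in Mueller-Hinton II broth and washed twice in PBS. Larvae got 10^7 CFU in 10 μl PBS into the hemocoel via the first left proleg, then treatment via the second right proleg. Monotherapy doses were 10–100 mg/kg. Controls were PBS-only and untreated infected larvae. Larvae were kept at 37 °C for 48 h, with survival scored every 6 h.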

[2] = test system: Galleria mellonella larvae; test: Toxicity in Galleria mellonella larvae; type: in vivo; conditions: uninfected larvae injected with 10, 25, 50, 100 and 200 mg per body weight kg
Summary of the method: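 Age- and weight-defined larvae, stored at 15 °C without food, were used uninfected. Groups of 10 larvae received hemocoel injections of test compound or nalidixic acid at 10, 25, 50, 100 and 200 mg/kg body weight, given with a 10 μl syringe.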

Question: `CCn1cc(C(=O)O)c(=O)c2ccc(C)nc21` [Nalidixic acid, nalidixic acid] was tested. Which “improvement of survival of infected larvae, monotherapy” value [1] did it give?
Answer: Its value is “approximately 25%”.

Question: What about the toxicity in larvae [2] of the same molecule?
Answer: Its toxicity in larvae is “no toxicity”.
